Data on 17 compounds can be found in ChEMBL document CHEMBL3352721, “Identification, optimization, and pharmacology of acylurea GHS-R1a inverse agonists” (J Med Chem, 2014).

In brackets after ≈: the same amount, converted by molar mass. A value given as a limit tells only on which side of the number the result lay.

The nature of data set [1]: Lipophilicity, logD of the compound. It counts as physicochemical. Particulars: octanol/water.
The nature of data set [2]: Aqueous solubility at pH 7.4 under thermodynamic conditions. It counts as physicochemical. Particulars: buffer, read-out: Therm_solubility. In a few lines: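 Thermodynamic solubility measured from solid samples in aqueous medium at pH 7.4.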
Data set [3] concerns the target Growth hormone secretagogue receptor type 1 (Homo sapiens, UniProt Q92847). The data set can be described thus: Displacement of [125I]human ghrelin from human GHS-R1a expressed in HEK cell membranes after 60 mins by gamma counting method. The arrangement: species or system HEK293. Background: Loss of bound radioactivity is the signal in a displacement assay; it reports binding, not function.

Data set [4] concerns MDR1. The data set can be described thus: Apparent permeability in MDCK cells expressing MDR1 at 10 uM assessed as apical to basolateral side transport. Particulars: dog. It counts as ADME, cell-based, Canis lupus familiaris. In a few lines:
(§1)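 MDCK-MDR1 monolayers incubated with compound at 10 µM; permeability measured in both A→B and B→A directions, giving Papp A-B (x10^6 cm/s) and the efflux ratio.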

The subject of data set [5] is MDR1. The data set can be described thus: Efflux ratio in MDCK cells expressing MDR1 at 10 uM. It counts as ADME, cell-based, Canis lupus familiaris. Particulars: dog. In a few lines:
as §1

Data set [6] is described as follows: Cmax in Han-Wistar rat at 2 mg/kg, po by LC-MS/MS method. In kind it is ADME, organism-based. The arrangement: dose 2 mg/kg, route oral. Particulars: in vivo. An outline of the steps:
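Oral gavage in male HW rats, beagle dogs or CD-1 mice, vehicle Pluronic F127 in water. EDTA plasma was collected over 24 h and quantified by LC/MS/MS after acetonitrile precipitation. Cmax and bioavailability were obtained by non-compartmental analysis against IV data.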

Data set [7] in a line: Ratio of drug level in homogenized brain to plasma in Han-Wistar rat measured 1 hr after iv bolus then iv infusion by LC-MS/MS method. In kind it is ADME, organism-based. Particulars: read-out: BPR. In a few lines:
(§2)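 Brain:plasma ratio in homogenized brain 1 h after IV bolus followed by IV infusion. The free ratio used free fractions measured in plasma and brain (brain slice method or brain homogenate).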

A short description of data set [8]: Ratio of free drug level in homogenized brain to plasma in Han-Wistar rat measured 1 hr after iv bolus then iv infusion by LC-MS/MS method. In kind it is ADME, organism-based. Particulars: read-out: BPR. In a few lines:
as §2

Sequence of Growth hormone secretagogue receptor type 1 (Q92847 whole entry): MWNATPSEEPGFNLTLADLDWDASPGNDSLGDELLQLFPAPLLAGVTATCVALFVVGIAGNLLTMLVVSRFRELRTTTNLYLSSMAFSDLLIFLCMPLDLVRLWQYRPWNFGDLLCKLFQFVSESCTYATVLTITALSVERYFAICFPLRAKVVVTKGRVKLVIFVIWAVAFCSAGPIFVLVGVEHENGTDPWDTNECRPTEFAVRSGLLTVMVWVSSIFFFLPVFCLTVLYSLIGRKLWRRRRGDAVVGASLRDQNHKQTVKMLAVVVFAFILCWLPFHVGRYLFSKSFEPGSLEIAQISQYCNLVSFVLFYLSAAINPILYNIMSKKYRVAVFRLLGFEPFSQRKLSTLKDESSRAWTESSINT

As a reminder, the logD is lipophilicity at a set pH, counting ionised and neutral species. Compound `CC(C)NCCS(=O)(=O)c1ccc2nc(NC(=O)NC(=O)c3ccccc3Cl)sc2c1` yielded a logD in data set [1] of 2.3. For the same compound, in data set [2], the solubility thermodynamic was found to be 71 µM (≈ 34.2 µg/mL).
As a reminder, the IC50 is the midpoint of a concentration-inhibition curve. Read a high IC50 as weaker potency. Usually Papp A→B stands for how fast a substance crosses the layer from the apical side. As usually defined, the efflux ratio is a quotient of directional permeabilities that is used to spot active efflux. As usually defined, the Cmax is the highest concentration seen after dosing. `CN1CCN(CCCS(=O)(=O)c2ccc3nc(NC(=O)NC(=O)c4cc(N5CCCC5)ccc4Cl)sc3c2)CC1` registered an IC50 in data set [3] of 0.29 nM. In addition, in data set [1], the logD worked out at 3.1. For the same compound, the Papp A→B at 10 µM with MDR1 [4] was determined as 45 nm/s. Also, the efflux ratio at 10 µM in the data set with MDR1 [5] came out at 0.55. For the same compound, the highest level in data set [6] (Cmax) was 0.64 µM. The Kp at 1 h in data set [7] was under 0.03.
`Cc1ccn(-c2ccc(C(=O)NC(=O)Nc3nc4ccc(S(=O)(=O)CCCN5CCN(C)CC5)cc4s3)c(Cl)c2)n1` gave an IC50 in data set [3] of 0.48 nM. Also, the logD in data set [1] was found to be 2.6. In the data set on MDR1 [4], the Papp A→B at 10 µM was 35 nm/s. The efflux ratio at 10 µM in the data set with MDR1 [5] worked out at 0.86. This compound also displayed a Cmax in data set [6] of 0.22 µM.
In data set [3], `CN1CCN(CCCS(=O)(=O)c2ccc3nc(NC(=O)NC(=O)c4cc(C5CC5)ccc4Cl)sc3c2)CC1` registered an IC50 of 0.33 nM. For the same compound, the logD in data set [1] came out at 2.9. Moreover, the Papp A→B at 10 µM in the data set on MDR1 [4] was 20 nm/s. Further, the efflux ratio at 10 µM in the data set with MDR1 [5] was 9.1. The compound further returned a Cmax in data set [6] of 1.4 µM. Besides, the Kp at 1 h in data set [7] amounted to 0.18. In addition, the Kp uu at 1 h in data set [8] is 1.2.
`CCN(CC)CCCS(=O)(=O)c1ccc2nc(NC(=O)NC(=O)c3cc(-n4cccn4)ccc3Cl)sc2c1`: the IC50 in data set [3] was 3.9 nM. This compound also had a logD in data set [1] of 2.1. Also, in the data set on MDR1 [4], the Papp A→B at 10 µM came out at 7.1 nm/s. The efflux ratio at 10 µM in the data set with MDR1 [5] came out at 12. This compound also had a Cmax in data set [6] of 1.6 µM.
In the case of `C#Cc1ccc(Cl)c(C(=O)NC(=O)Nc2nc3ccc(S(=O)(=O)CCCN4CCN(C)CC4)cc3s2)c1`, the IC50 in data set [3] was 5.1 nM. The logD in data set [1] was determined as 2.3. Besides, in the data set on MDR1 [4], the Papp A→B at 10 µM was found to be 33 nm/s. Besides, the efflux ratio at 10 µM with MDR1 [5] was found to be 3.3. The Cmax in data set [6] worked out at 1.4 µM. The Kp at 1 h in data set [7] is under 0.03.
Turning to `COCCNCCCS(=O)(=O)c1ccc2nc(NC(=O)NC(=O)c3ccccc3Cl)sc2c1`, the IC50 in data set [3] was 8.6 nM. The compound further returned a logD in data set [1] of 1.3. Besides, the solubility thermodynamic in data set [2] is 87 µM (≈ 44.5 µg/mL).
Regarding `CN1CCC(S(=O)(=O)c2ccc3nc(NC(=O)NC(=O)c4ccccc4Cl)sc3c2)CC1`, the IC50 in data set [3] was found to be 65 nM. In data set [1], this compound yielded a logD of 2.2. The solubility thermodynamic in data set [2] is 69 µM (≈ 34 µg/mL). Also, in the data set with MDR1 [4], the Papp A→B at 10 µM came out at 170 nm/s. In addition, the efflux ratio at 10 µM in the data set with MDR1 [5] was determined as 0.9.
In turn, `CS(=O)(=O)c1ccc2nc(NC(=O)NC(=O)c3cc(-n4cccc4)ccc3Cl)sc2c1` yielded a log distribution coefficient (logD) in data set [1] of 2.8.
For `CCN(CC)CCCS(=O)(=O)c1ccc2nc(NC(=O)NC(=O)c3cc(-n4cccc4)ccc3Cl)sc2c1`, in data set [3], the IC50 is 0.43 nM. In data set [1], this compound returned a logD of 2.9. Further, the Papp A→B at 10 µM in the data set with MDR1 [4] amounted to 1 nm/s. Further, in the data set with MDR1 [5], the efflux ratio at 10 µM came out at 42. The compound further yielded a Cmax in data set [6] of 3.6 µM.
In data set [1], `O=C(NC(=O)c1ccccc1Cl)Nc1nc2ccc(S(=O)(=O)CCN3CCCC3)cc2s1` came in with a logD of 2.7. Moreover, the solubility thermodynamic in data set [2] was 64 µM (≈ 31.6 µg/mL).
Compound `CN1CCN(CCCS(=O)(=O)c2ccc3nc(NC(=O)NC(=O)c4cc(-c5ccccn5)ccc4Cl)sc3c2)CC1` displayed an IC50 in data set [3] of 0.69 nM. The same compound displayed a logD in data set [1] of 2.5. In the data set on MDR1 [4], the Papp A→B at 10 µM came to 5.2 nm/s. In the data set with MDR1 [5], the efflux ratio at 10 µM turned out to be 19. The compound also gave a Cmax in data set [6] of 1 µM.
In the case of `CCN(CC)CCCS(=O)(=O)c1ccc2nc(NC(=O)NC(=O)c3ccccc3Cl)sc2c1`, the IC50 in data set [3] was determined as 13 nM. The same compound showed a logD in data set [1] of 1.7. Moreover, the solubility thermodynamic in data set [2] was 280 µM (≈ 143 µg/mL). Also, the Papp A→B at 10 µM with MDR1 [4] amounted to 54 nm/s. Besides, in the data set on MDR1 [5], the efflux ratio at 10 µM turned out to be 2.7.
In data set [3], `COc1ccc2nc(NC(=O)NC(=O)c3c(Cl)cccc3Cl)sc2c1` had an IC50 of 210 nM. The same compound displayed a logD in data set [1] of over 3.9. Besides, the solubility thermodynamic in data set [2] is under 0.71 µM.
In turn, `Cc1ccn(-c2ccc(Cl)c(C(=O)NC(=O)Nc3nc4ccc(S(=O)(=O)CCCN5CCN(C)CC5)cc4s3)c2)n1` registered an IC50 in data set [3] of 0.53 nM. In data set [1], this compound displayed a logD of 2.6. In addition, the Papp A→B at 10 µM in the data set on MDR1 [4] turned out to be 6.8 nm/s. In addition, the efflux ratio at 10 µM in the data set with MDR1 [5] is 14. In data set [6], this compound returned a Cmax of 0.41 µM.
As for `Cc1cc(C)n(-c2ccc(Cl)c(C(=O)NC(=O)Nc3nc4ccc(S(=O)(=O)CCCN5CCN(C)CC5)cc4s3)c2)n1`, the IC50 in data set [3] is 1.3 nM. This compound also had a logD in data set [1] of 2.5. Further, in the data set with MDR1 [4], the Papp A→B at 10 µM is 4.4 nm/s. Moreover, in the data set with MDR1 [5], the efflux ratio at 10 µM stood at 76. Also, the peak level in data set [6] (Cmax) was 0.078 µM.
`CN(C)CCCS(=O)(=O)c1ccc2nc(NC(=O)NC(=O)c3ccccc3Cl)sc2c1` gave a logD in data set [1] of 1.7. Moreover, the solubility thermodynamic in data set [2] worked out at 240 µM (≈ 115 µg/mL). Further, in the data set with MDR1 [4], the Papp A→B at 10 µM is 130 nm/s. Besides, the efflux ratio at 10 µM in the data set with MDR1 [5] was 1.4.
